From ChEMBL document CHEMBL1121474, “Peptidoaminobenzophenones, a novel class of ring-opened derivatives of 1,4-benzoidazepines” (J Med Chem, 1980)

What was measured:
Mus musculus [1] = species on record: Mus musculus; assay: Effective dose required for 50% reduction of the control response was obtained by graphical interpolation rotarod performance; format: functional
How it was run: (§1)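 Oral dosing in mice; rod rotating at 5 rpm tested at 60 min after dosing, counting animals falling off within 2 min. ED50 by graphical interpolation.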

Mus musculus [2] = species on record: Mus musculus; assay: Dose required to prevent convulsion and death in 50% of mice during a 2 hr observation was obtained by graphical interpolation anti-pentylenetetrazole; format: functional
How it was run: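 Groups of five mice dosed orally, then challenged 60 min later with 125 mg/kg pentylenetetrazol subcutaneously. ED50 = dose preventing convulsion and death in 50% of animals over a 2 h observation, by graphical interpolation.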

Mus musculus [3] = species on record: Mus musculus; assay: Minimum effective dose (MED) required for the potentiation of thiopental sodium induced loss of the righting reflex; format: functional; details: read-out: MED
How it was run: (§2)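 Five mice per group dosed orally; 60 min later challenged with thiopental sodium 35 mg/kg intravenously. Minimum effective dose potentiating thiopental-induced anesthesia determined.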

[4] = (§3) Lethal dose (LD50) required to inhibit the spontaneous motor activity.; format: toxicity, organism-based; details: mouse, in vivo
How it was run: (§4)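 Acute oral toxicity in mice, groups of one to three animals, deaths assessed on day 7 after administration. LD50 by graphical interpolation.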

Mus musculus [5] = species on record: Mus musculus; assay: Antifighting activity was measured by the antagonism against foot-shock induced fighting; format: functional
How it was run: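 Mice dosed orally; pairs confined under inverted glass enclosure and given foot shock (5 Hz, 2 ms, DC 50 V); pairs with 15-20 fighting episodes in 3 min selected. Five pairs per dose; responses counted before and at 60 min after dosing. ED50 (50% inhibition) by graphical interpolation.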

Mus musculus [6] = assay: Spontaneous motor activity of mice was estimated after 60 minutes of oral administration.; format: functional; design: unit not given here
How it was run: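 Oral dosing in mice; activity quantitated with an activity meter over 10 min starting 60 min after dosing. Five groups of three mice per dose.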

Mus musculus [7] = species on record: Mus musculus; assay: Minimum effective dose (MED) required for the potentiation of thiopental sodium induced loss of the righting reflex (Students t test).; format: functional; details: read-out: MED; how it was run: as §2
Mus musculus [8] = species on record: Mus musculus; assay: Effective dose required for 50% reduction of the control response in mice was obtained by graphical interpolation rotarod performance; format: functional; how it was run: as §1
[9] = Lethal dose (LD50) required to inhibit the spontaneous motor activity; format: toxicity, organism-based; details: mouse, in vivo; how it was run: as §4
Mus musculus [10] = assay: as §3; format: functional; how it was run: as §4

| Compound | ED50 (Mus musculus [1]) [mg/kg] | ED50 (Mus musculus [2]) [mg/kg] | minimal effective dose (Mus musculus [3]) [mg/kg] | LD50 [4] [mg/kg] | ED50 for inhibition of foot-shock induced fighting (Mus musculus [5]) | Activity (Mus musculus [6]) | minimal effective dose (Mus musculus [7]) [mg/kg] | ED50 (Mus musculus [8]) [mg/kg] | LD50 [9] [mg/kg] | LD50 (Mus musculus [10]) [mg/kg] |
| --- | --- | --- | --- | --- | --- | --- | --- | --- | --- | --- |
| NCC(=O)NCC(=O)Nc1ccc(Cl)cc1C(=O)c1ccccc1Cl | > 100 | 22 | 10 | > 1000 | – | – | – | – | – | – |
| CN(C(=O)CNC(=O)[C@@H](N)Cc1ccccc1)c1ccc(Cl)cc1C(=O)c1ccccc1Cl | 52.2 | 1 | 1 | > 1000 | 10.2 | >50 | – | – | – | – |
| CCc1cc(C(=O)c2ccccc2)c(NC(=O)CNC(=O)CN)s1 | > 100 | > 100 | – | – | – | – | – | – | – | – |
| CCN(CC)CCN(C(=O)CNC(=O)CN)c1ccc(Cl)cc1C(=O)c1ccccc1 | > 100 | 5.7 | 5 | > 1000 | – | – | – | – | – | – |
| CC(C)C(N)C(=O)NCC(=O)Nc1ccc(Cl)cc1C(=O)c1ccccc1 (stereo unspecified) | > 100 | 27.4 | – | > 1000 | – | – | – | – | – | – |
| CN(C(=O)CNC(=O)[C@H](N)Cc1ccccc1)c1ccc(Cl)cc1C(=O)c1ccccc1Cl | 77.1 | 4.8 | 10 | > 1000 | 20.4 | >50 | – | – | – | – |
| CN1C(=O)CN=C(c2ccccc2)c2cc(Cl)ccc21 [DIAZEPAM] | 17.7 | – | – | – | – | 8.45 | 0.5 | – | – | – |
| NCC(=O)NCC(=O)Nc1ccc(Cl)cc1C(=O)c1ccccc1 | – | 14.1 | 25 | – | 14.6 | – | – | 52.4 | > 1000 | – |
| NCC(=O)NCC(=O)Nc1ccc(Cl)cc1C(=O)c1ccccn1 | 59.5 | 2.8 | – | – | – | – | – | – | – | – |
| CC(N)C(=O)NCC(=O)Nc1ccc(Cl)cc1C(=O)c1ccccc1 (stereo unspecified) | – | – | – | > 1000 | – | – | – | – | – | – |
| CNC1=Nc2ccc(Cl)cc2C(c2ccccc2)=[N+]([O-])C1 [CHLORDIAZEPOXIDE] | 82.3 | 2.71 | – | – | – | 56.09 | 2.5 | – | – | 1080 |
| CN(C(=O)CNC(=O)CN)c1ccc(Cl)cc1C(=O)c1ccccc1F | 16.7 | 0.3 | 0.1 | > 1000 | 1.6 | 3.1 | – | – | – | – |
| CN(C(=O)CNC(=O)C(N)Cc1ccccc1)c1ccc(Cl)cc1C(=O)c1ccccc1 (stereo unspecified) | 70.7 | 3.9 | 5 | > 1000 | 15.1 | 23.4 | – | – | – | – |
| CN(C(=O)CNC(=O)CN)c1ccc(Cl)cc1C(=O)c1ccccc1 | 29.4 | 1 | 2.5 | 750 | 10.5 | 15.1 | – | – | – | – |
| CC(C)C(N)C(=O)NCC(=O)N(C)c1ccc(Cl)cc1C(=O)c1ccccc1Cl (stereo unspecified) | > 100 | 1.6 | – | 750 | – | >25 | – | – | – | – |
| CN(C(=O)CNC(=O)CN)c1ccc(Cl)cc1C(=O)c1ccccc1Cl [LORZAFONE ANHYDROUS] | 35.4 | 0.56 | 0.5 | > 1000 | 3.2 | 1.4 | – | – | – | – |
| CC(C)CC(N)C(=O)NCC(=O)Nc1ccc(Cl)cc1C(=O)c1ccccc1 (stereo unspecified) | > 100 | 15.9 | 25 | > 1000 | – | – | – | – | – | – |
| CC(C)C(N)C(=O)NCC(=O)N(C)c1ccc(Cl)cc1C(=O)c1ccccc1 (stereo unspecified) | 73.5 | 3.4 | 10 | > 1000 | 21.5 | >50 | – | – | – | – |
| CCN(CC)CCN(C(=O)CNC(=O)CN)c1ccc(Cl)cc1C(=O)c1ccccc1F | 50.8 | 1.98 | – | > 1000 | 9.4 | 25 | – | – | – | – |
| CC(C)N(C(=O)CNC(=O)CN)c1ccc(Cl)cc1C(=O)c1ccccc1 | > 100 | 15.8 | – | – | – | – | – | – | > 1000 | – |
| CN(C(=O)CNC(=O)C(N)Cc1ccccc1)c1ccc(Cl)cc1C(=O)c1ccccc1Cl (stereo unspecified) | 37.5 | 1.6 | 5 | > 1000 | 17.1 | 5.5 | – | – | – | – |
| NC(C(=O)NCC(=O)Nc1ccc(Cl)cc1C(=O)c1ccccc1)c1ccccc1 (stereo unspecified) | > 100 | 27.4 | – | > 1000 | – | – | – | – | – | – |
